This note sets out measurements from ChEMBL document CHEMBL1155539, “Discovery of 4-[1-[([1-[4-(trifluoromethyl)benzyl]-1H-indol-7-yl]carbonyl)amino]cyclopropyl]benzoic acid (MF-766), a highly potent and selective EP4 antagonist for treating inflammatory pain” (Bioorg Med Chem Lett, 2010).

The target of series [1] is T1, Prostaglandin E2 receptor EP4 subtype (Homo sapiens, UniProt P35408). In words: Antagonist activity at prostanoid EP4 receptor in human whole blood assessed as inhibition of TNF-alpha-induced IP-10 release in presence EP4 agonist L-000902688. The series is classed as functional, tissue-based.
T1 sequence (P35408 whole entry): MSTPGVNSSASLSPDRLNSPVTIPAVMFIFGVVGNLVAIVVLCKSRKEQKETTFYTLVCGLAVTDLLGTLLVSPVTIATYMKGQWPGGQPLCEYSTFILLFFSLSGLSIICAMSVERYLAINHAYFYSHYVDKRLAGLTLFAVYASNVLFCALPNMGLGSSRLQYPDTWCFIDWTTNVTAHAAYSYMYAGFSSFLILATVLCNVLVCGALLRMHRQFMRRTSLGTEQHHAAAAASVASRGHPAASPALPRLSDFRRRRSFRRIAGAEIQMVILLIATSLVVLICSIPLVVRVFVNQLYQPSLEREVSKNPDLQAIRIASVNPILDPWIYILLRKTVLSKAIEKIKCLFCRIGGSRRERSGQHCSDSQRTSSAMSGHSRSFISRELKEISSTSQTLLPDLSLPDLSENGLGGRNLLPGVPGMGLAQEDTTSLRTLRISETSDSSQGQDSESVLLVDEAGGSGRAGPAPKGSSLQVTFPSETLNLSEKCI
Series [2] can be described thus: Plasma clearance in Sprague-Dawley rat at 5 mg/kg, iv and 20 mg/kg, po. The series is classed as ADME, organism-based. Put shortly: (§1)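 Sprague-Dawley rats dosed iv at 5 mg/kg and po at 20 mg/kg. The iv group was n = 2 males given the free acid in 60% PEG 200 at 1 mL/kg. PK parameters were derived from plasma levels.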
Series [3] addresses T2, Thromboxane A2 receptor (Homo sapiens, UniProt P21731).
T2 sequence (P21731 whole entry): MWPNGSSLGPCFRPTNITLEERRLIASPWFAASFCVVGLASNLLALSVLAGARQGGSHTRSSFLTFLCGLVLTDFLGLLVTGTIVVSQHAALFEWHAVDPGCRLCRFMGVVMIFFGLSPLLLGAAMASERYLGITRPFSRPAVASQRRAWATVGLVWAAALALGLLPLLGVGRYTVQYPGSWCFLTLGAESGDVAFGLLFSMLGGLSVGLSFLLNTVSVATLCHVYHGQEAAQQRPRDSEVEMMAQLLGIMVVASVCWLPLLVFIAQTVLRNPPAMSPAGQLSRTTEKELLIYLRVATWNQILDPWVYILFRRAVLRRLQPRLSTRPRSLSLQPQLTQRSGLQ
Briefly: Displacement of [3H]SQ-29548 from human prostanoid TP receptor expressed in HEK293-EBNA cells after 60 mins by scintillation counting. The series is classed as cell-based. (In a radioligand displacement assay an active substance lowers the binding of a labelled ligand.)

Series [4] relates to Rattus norvegicus. Briefly: Antiinflammatory activity in rat assessed as inhibition of complete Freund's adjuvant-induced primary paw swelling administered daily once 9 days after adjuvant challenge measured on day 18. The series is classed as functional. Put shortly:
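Rat adjuvant-induced arthritis model with daily dosing in mg/kg/day. Dose groups were 0, 0.001, 0.01, 0.1 and 1 mg/kg, plus a non-AIA control group. Primary and secondary paw swelling were scored as % inhibition relative to vehicle-treated arthritic rats, and ED50 was estimated from the dose–response.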

Series [5] deals with T1, Prostaglandin E2 receptor EP4 subtype. In words: Antagonist activity at human prostanoid EP4 receptor expressed in HEK293 cells assessed as inhibition of PGE2-induced cAMP accumulation by scintillation proximity assay. The series is classed as functional, cell-based. Put shortly: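 Read-out was inhibition of PGE2-induced cAMP accumulation at EP4. Values are means from at least two independent experiments.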
On the technique in general: Changes in cAMP serve as a functional read-out for many G protein-coupled receptors.

Series [6] has as its system Hepatocyte. In words: Oxidative metabolism in human hepatocytes assessed as protein covalent binding after 2 hrs. The series is classed as ADME, cell-based. Put shortly:
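[3H]-labelled compound incubated with fresh rat or human hepatocytes for 2 h. Covalent protein binding was expressed as pmol-equiv/mg protein, and samples were checked for tritium loss by HPLC with radiometric detection.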

A short description of series [7]: Volume of distribution in Beagle dog at 1 mg/kg, iv and 4 mg/kg, po. The following applies: in vivo.
Series [8] concerns the target T1, Prostaglandin E2 receptor EP4 subtype. Briefly: Displacement of [3H]PGE2 from human prostanoid EP4 receptor expressed in HEK293-EBNA cells after 60 mins by scintillation counting. The series is classed as cell-based.
For series [9], the target named is T3, Prostaglandin E2 receptor EP1 subtype (Homo sapiens, UniProt P34995).
T3 sequence (P34995 whole entry): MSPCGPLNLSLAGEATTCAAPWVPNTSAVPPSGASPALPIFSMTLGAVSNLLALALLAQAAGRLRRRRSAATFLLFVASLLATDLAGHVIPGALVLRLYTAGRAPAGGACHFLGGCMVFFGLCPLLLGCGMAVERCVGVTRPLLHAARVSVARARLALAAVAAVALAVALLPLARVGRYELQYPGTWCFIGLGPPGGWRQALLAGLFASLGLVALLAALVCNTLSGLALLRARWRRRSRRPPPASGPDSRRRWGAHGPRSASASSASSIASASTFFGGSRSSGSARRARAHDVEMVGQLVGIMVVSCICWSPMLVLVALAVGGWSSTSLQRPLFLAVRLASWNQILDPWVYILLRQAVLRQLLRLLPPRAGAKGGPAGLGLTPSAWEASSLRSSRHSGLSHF
Briefly: Displacement of [3H]PGE2 from human prostanoid EP1 receptor expressed in HEK293-EBNA cells after 60 mins by scintillation counting. The series is classed as cell-based.

Series [10] is described as follows: AUC (0 to 24 hrs) in Sprague-Dawley rat at 20 mg/kg, po. Also on record: time < 24 hr, dose 20 mg/kg, route oral. As to conditions: plasma. The series is classed as ADME, organism-based. Put shortly:
as §1

The target in series [11] is T4, Prostaglandin D2 receptor 2 (Homo sapiens, UniProt Q9Y5Y4).
T4 sequence (Q9Y5Y4 whole entry): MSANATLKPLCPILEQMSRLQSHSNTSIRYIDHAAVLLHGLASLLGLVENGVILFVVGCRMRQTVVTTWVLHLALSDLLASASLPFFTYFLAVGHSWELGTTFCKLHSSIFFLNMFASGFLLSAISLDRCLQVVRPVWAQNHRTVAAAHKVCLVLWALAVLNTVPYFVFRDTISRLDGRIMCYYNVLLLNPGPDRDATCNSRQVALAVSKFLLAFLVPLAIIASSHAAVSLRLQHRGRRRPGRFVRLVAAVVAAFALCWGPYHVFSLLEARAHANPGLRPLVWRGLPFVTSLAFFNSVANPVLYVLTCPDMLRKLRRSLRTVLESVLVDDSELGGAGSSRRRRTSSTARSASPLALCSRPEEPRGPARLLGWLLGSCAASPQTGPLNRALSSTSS
In words: Displacement of [3H]PGD2 from human Prostanoid DP2 receptor expressed in HEK293-EBNA cells after 60 mins by scintillation counting. The series is classed as cell-based.

Regarding `O=C(O)c1ccc(C2(NC(=O)c3cccc4ccn(Cc5ccc(C(F)(F)F)cc5)c34)CC2)cc1`, the IC50 in [1] is 9.5 nM; in series [5] it was 1.3 nM. The clearance in [2] came out at 3.7 mL/min/kg. Further, the Ki in [3] was 6700 nM; in series [8] it was 0.23 nM; in series [9] it was 20000 nM; in series [11], over 21000 nM. Besides, the ED100 in series [4] was found to be 0.025 mg/kg/day. For the same compound, the Activity in [6] is reported as 50 pmolequiv/mg. Besides, in series [7], the Vd turned out to be 0.8 L/kg. The compound further showed an AUC(0-t) at 24 h in series [10] of 150 µM·h.

The IC50 is the concentration needed to halve the response being measured. For orientation: Ki means a measure of affinity in units of concentration, obtained from inhibition or displacement. A lower Ki goes with a stronger hold on the target. By AUC(0-t) is commonly meant exposure summed from dosing to a finite time, without extrapolation to infinity.
